SKKanGAS inh = inhibitors of SKKanGAS S. pyogenes growth in kanamycin (SK-promoter or general growth effect); BacTiter-Glo, 6 h; inhibition, % at 7.5 µM; 300,000 tested, 1.3% active; AID 1662;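 active = mean replicate score, as percent of positive control median, at least 50; inconclusive = mean below 50 but one replicate at or above 50; inactive = mean and every replicate below 50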;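 also: strain carries kanamycin resistance gene driven by streptokinase promoter and grows in 40 µg/ml kanamycin; loss of luminescence reflects streptokinase promoter inhibition or plain growth inhibition; 0% = median of DMSO wells and 100% = positive control at its reference dose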
Calb FLC = affects C. albicans growth with fluconazole. C. albicans CaCi-2 (fluconazole-resistant clinical isolate) + fluconazole, Alamar Blue growth, 48 h. growth inhibition, % (test concentration not listed). 300,000 tested, 0.57% active;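 active = growth inhibition above about 58% in most replicates, limit read from the data, passing the limit was not always enough; inconclusive = exactly half the replicates above a set limit; inactive = most replicates below a set limit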;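 also: all wells also contain fluconazole at 8 µg/ml as a sub-toxic cotreatment; 0% = median of DMSO wells and 100% = median of geldanamycin control wells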
T cruzi repl = T. cruzi replication inhibition | T. cruzi beta-gal in NIH3T3, luminescence, 90 h | inhibition, % (concentration not given with the values) | 300,000 tested, 1.4% active | AID 1885;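 active = mean inhibition across valid replicates above about 55%, limit read from the data; inconclusive = mean below that limit but half or more replicates reach it; inactive = mean below it, under half of replicates reach it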;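 also: signal also drops with host cell toxicity which is not excluded here; 0% = plate median of DMSO wells and 100% = zero luminescence signal; higher percent means less beta-gal luminescence so fewer parasites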
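Incubation – ≥90 h infection period, 3 h prior cell attachment · System – NIH/3T3 fibroblasts plus reporter T. cruzi · Doses – compound pinned at 50 nL/well, DMSO · Read-out basis – percent inhibition of parasite-derived β-gal signal · Signal – luminescent β-galactosidase signal after 60 min lysis · Also added – 5000 T. cruzi trypomastigotes/well · Medium – Low-serum DMEM with 2% FBS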
Mdm2-MdmX inh = disrupts the human Mdm2-MdmX interaction. inhibition, % at 8 µM. SaOS-2 split-luciferase Mdm2/MdmX complementation, luminescence. 330,000 tested, 3% active. O15151+Q00987;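 active = inhibition of at least 50% at 8 µM in the primary screen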
Target sequence (O15151 whole entry, looked up): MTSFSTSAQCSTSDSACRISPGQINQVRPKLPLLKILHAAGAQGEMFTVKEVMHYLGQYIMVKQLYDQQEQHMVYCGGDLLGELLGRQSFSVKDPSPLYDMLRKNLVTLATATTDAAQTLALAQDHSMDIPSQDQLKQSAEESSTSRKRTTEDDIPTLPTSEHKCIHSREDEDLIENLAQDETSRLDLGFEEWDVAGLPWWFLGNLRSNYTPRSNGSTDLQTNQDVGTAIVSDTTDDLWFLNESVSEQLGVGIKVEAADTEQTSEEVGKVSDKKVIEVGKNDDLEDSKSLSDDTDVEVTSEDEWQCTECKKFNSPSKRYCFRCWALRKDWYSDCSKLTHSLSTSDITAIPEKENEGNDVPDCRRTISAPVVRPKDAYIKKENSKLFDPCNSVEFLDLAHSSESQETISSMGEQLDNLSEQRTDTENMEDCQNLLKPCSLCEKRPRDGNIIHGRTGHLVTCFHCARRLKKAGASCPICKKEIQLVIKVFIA
Target sequence (Q00987 whole entry, looked up): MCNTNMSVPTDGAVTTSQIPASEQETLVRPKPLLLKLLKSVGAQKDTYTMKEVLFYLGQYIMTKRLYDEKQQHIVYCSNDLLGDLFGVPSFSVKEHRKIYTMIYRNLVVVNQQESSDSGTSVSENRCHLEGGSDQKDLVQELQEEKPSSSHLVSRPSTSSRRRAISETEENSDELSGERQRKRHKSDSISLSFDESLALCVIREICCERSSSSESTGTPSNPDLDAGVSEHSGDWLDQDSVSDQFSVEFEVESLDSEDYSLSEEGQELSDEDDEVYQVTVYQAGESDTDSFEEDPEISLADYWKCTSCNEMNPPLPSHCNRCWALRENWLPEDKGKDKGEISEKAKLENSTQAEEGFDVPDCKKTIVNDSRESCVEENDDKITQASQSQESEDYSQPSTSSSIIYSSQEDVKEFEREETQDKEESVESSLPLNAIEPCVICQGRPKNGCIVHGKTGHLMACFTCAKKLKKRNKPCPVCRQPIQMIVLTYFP
CSC inhib = blocks cancer stem cells. inhibition, % at 7.5 µM. cancer stem cell-like cells viability, luminescence. 300,000 tested, 1.1% active; in the data active = inhibition above about 75%; inconclusive = no clear call, values can overlap the other calls; tested in HMLE shEcad cells
Beta apoptosis = beta cell apoptosis inhibition. INS-1E cytokine-induced death, ATP luminescence, 48 h; percent of positive-control rescue, neutral wells zero. protection from apoptosis, % (no concentration beside the values). 300,000 tested, 0.8% active. AID 435005;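 active = Every replicate reaches about 75%, or at least half do and their mean reaches it too, limit read from the data; inconclusive = At least half of replicates reach the limit but their mean does not; inactive = Under half of replicates reach the limit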;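 also: 0% = cytokine-treated negative control wells and 100% = positive control rescue; higher means more ATP so stronger rescue from cytokine killing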
* hit, by the source's call; ? = inconclusive; · = not tested or not shown. An excerpt weighted towards active compounds, which were near 5.7% of everything screened.

SMILES | SKKanGAS inh | Calb FLC | T cruzi repl | Mdm2-MdmX inh | CSC inhib | Beta apoptosis
Cc1onc(-c2ccccc2)c1C(=O)N/N=C/c1cccs1 | -2 | 5 | -14 | 5 | -9 | -5
CCOC(=O)c1sc(NC(=O)/C=C/c2ccccc2)nc1C | -4 | -6 | -25 | -11 | -15 | -2
Clc1ccc2nc(-c3ccccn3)c(Nc3ccc4c(c3)OCO4)n2c1 | 92* | -1 | 35 | · | 22 | 1
CCc1c(C)nc2ncnn2c1Nc1ccc(C)cc1 | -5 | -5 | 1 | 13 | 15 | -3
COC(=O)C(Cc1cnc(Cl)s1)(C(=O)OC)c1ccc([N+](=O)[O-])cc1[N+](=O)[O-] | 2 | 12 | 57* | -20 | 7 | -2
CN(C)c1ccc(C(=O)Nc2nc3c(s2)CCCC3)cc1 | 10 | 14 | 48 | 16 | 3 | 7
CCOc1ccc(NC(=O)NNC(=O)c2cc3ccccc3cc2O)cc1 | -3 | 86* | 3 | 27 | -3 | -9
CCCCC(=O)O[C@H]1CC[C@H]2[C@@H]3CCc4cc(O)ccc4[C@H]3CC[C@]12C | 89* | -5 | 19 | 38 | 24 | -5
COc1ccc(N2CCN(C(=O)CN3C(=O)NC4(CCCCCC4)C3=O)CC2)cc1 | · | · | · | -28 | · | -2
O=[N+]([O-])c1ccc(S(=O)(=O)NCCS(=O)(=O)N2CCN(c3ccccc3)CC2)cc1 | 2 | -3 | 56* | -5 | -6 | 1
Nc1nc(=S)c2ncn([C@@H]3O[C@H](CO)[C@@H](O)[C@H]3O)c2[nH]1 | · | · | · | 27 | 98* | 12
CCc1c(C)c(C#N)c2nc3ccccc3n2c1NCCN(C)C | 1 | 43 | 68* | -7 | -1 | 10
CCc1ccc(C2=NNC(=Nc3cccc(S(=O)(=O)N(C)C)c3)SC2)cc1 | 18 | -7 | 41 | 36 | 10 | 120*
CCCc1ccc(-c2cc(NC(=O)CSc3n[nH]c(N)n3)n(-c3ccccc3)n2)cc1 | 4 | 12 | 28 | -22 | 91* | -6
CCOC(=O)c1sc2ncnc(N3CCN(C(=O)OCC)CC3)c2c1C | 7 | 10 | 14 | 1 | · | 7
O=C(Nn1c(-c2ccncc2)nc2ccccc2c1=O)c1ccc(Br)cc1 | -13 | -21 | 67* | 30 | -7 | ·
COc1ccccc1C(=O)Nn1c(C2CCC2)nc2ccccc2c1=O | -3 | 19 | 56* | -8 | · | -2
COc1ccc(Br)cc1/C(C)=N/NC1=NCCN1 | 7 | -16 | -13 | 23 | 4 | 10
CCN(CC)C(=O)c1nc[nH]c1C(=O)N1CCc2ccccc2C1 | · | · | · | 0 | -12 | -8
CC(=O)Nc1ccc(N(C(=O)Cc2cccs2)C(C(=O)NC2CCCC2)c2ccncc2)cc1 (stereo not given) | 1 | 3 | 3 | -26 | -8 | -3
Cc1oc(-c2ccccc2)nc1Cn1cccc1C1=NC(c2ccccc2)CO1 (stereo not given) | 69* | 2 | 9 | 21 | 37 | 6
Cc1ccc(C(C)(C)C)c(OCCN2CCCC2)c1 | 3 | -29 | 42 | -7 | 7 | -1
CC1(c2nnc(Cc3ccccc3)o2)CC(c2cccnc2)=NO1 (stereo not given) | 15 | -8 | -9 | 19 | -17 | -7
CC1CCCCC1NC(=O)CNC(=O)c1cccs1 (stereo not given) | -12 | -3 | -2 | -14 | -4 | -1
Cc1cccc(Cl)c1OCCCn1ccnc1 | -7 | -10 | 14 | 8 | -1 | -1
SMILES | SKKanGAS inh | Calb FLC | T cruzi repl | Mdm2-MdmX inh | CSC inhib | Beta apoptosis
CCN(CC)S(=O)(=O)c1cnccc1N1CCN(c2cccc(Cl)c2)CC1 | 1 | 12 | 65* | 21 | 5 | ·
Cc1nnc2ccc(-c3ccc(NS(=O)(=O)c4ccc(Cl)s4)cc3)nn12 | · | · | · | 10 | -1 | -1
O=C(Cn1cc([N+](=O)[O-])ccc1=O)NCC(=O)Nc1ccc(F)c(F)c1F | · | · | · | 11 | -15 | -1
COc1ccc(OCc2cc(C(=O)NCCN3CCCc4ccccc43)no2)c(Cl)c1 | 11 | -3 | 32 | 2 | 18 | -4
CSCCC(Nc1ncnc2ccc(Br)cc12)C(=O)O (stereo not given) | -5 | -5 | 1 | 11 | -8 | -3
Clc1ccc(-c2csc(N3CCc4ccccc4C3)n2)cc1 | 56* | 1 | -6 | -30 | -6 | 1
Cc1ccc(C)c(S(=O)(=O)NCc2ccc(C(=O)N3CCC(Cc4ccccc4)CC3)cc2)c1 | 3 | 4 | 64* | 36 | 37 | 5
N#C/C(=C/c1ccc(N2CCCCCC2)o1)c1ccc(F)cc1 | 65* | 7 | 58* | 47 | -10 | 36
CN(C)S(=O)(=O)c1ccc(N2CCCC2)c(C(=O)Nc2nc3ccccc3s2)c1 | 2 | -3 | 7 | 42 | 45 | -26
CC(=O)Nc1nnc(S(=O)(=O)N2CCN(c3ccc([N+](=O)[O-])cc3Cl)CC2)s1 | 55* | 27 | 11 | 11 | -9 | 2
CC(=O)OCCN1C(=O)c2cccc3cc([N+](=O)[O-])cc(c23)C1=O | -11 | 9 | 73* | 17 | 17 | 10
CCOC(=O)C(=O)NNc1ccccc1OC | 2 | -21 | 2 | 20 | -5 | 4
c1ccc(-c2ccccc2OCCCN2CCCCCC2)cc1 | -5 | 90* | 28 | 26 | 43 | 8
CCOc1ccc(C(O)(c2ccccc2)C(CN2CCCC2)c2ccccc2)cc1 (stereo not given) | -3 | -1 | 36 | 8 | -8 | 0
COc1cccc(-c2cc(C(F)(F)F)nc(N3CCOCC3)n2)c1 | 4 | 1 | 34 | 9 | -1 | 0
C=CCc1cccc(/C=N/NC(=O)C(=O)Nc2ccc(C)cc2)c1O | 70* | -4 | 4 | 4 | 9 | ·
C=C(C)C1CC=C(CN2CCN(Cc3ccccc3)CC2)CC1 (stereo not given) | 0 | -8 | 57* | 6 | 3 | -1
Oc1ccc(C[C@@H]2CNC(=S)N2CCCCC2CCCCC2)cc1 | 25 | -16 | 33 | -17 | 115* | -3
O=C(N/N=C/c1cccnc1)c1ccc(NC(=O)C(c2ccccc2)c2ccccc2)cc1 | -7 | -1 | 3 | 7 | · | 110*
CCOC(=O)c1c(NS(=O)(=O)Cc2ccccc2)sc2c1CCCC2 | 1 | 17 | -5 | -13 | 6 | 1
CCN(CC)CCN1C(=O)c2ccccc2NC1c1cc(OC)c(OC)c(OC)c1 (stereo not given) | -3 | 9 | -18 | -1 | -6 | -7
Cc1ccc(O)c(NC2=C(Cl)C(=O)N(Cc3ccccc3)C2=O)c1 | -2 | 35 | 58* | · | · | ·
Cc1ccc(Cn2c(Cc3ccccc3)nc3ccccc32)cc1 | 69* | 2 | 13 | -2 | -10 | 1

High-throughput results deposited in PubChem BioAssay by several laboratories.
